# From ChEMBL document CHEMBL1221379, “Identification and hit-to-lead optimization of a novel class of CB1 antagonists” (Bioorg Med Chem Lett, 2010)
# Experiments:
# [1] = Metabolic stability in human liver microsome assessed as compound remaining after 0.5 hrs; format: ADME; settings: liver microsomes, read-out: Stability
# Procedure, shortened: (§1)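 Human or mouse liver microsomes (300 nM cytochrome P450) in phosphate buffer pH 7.4 with 1 µM test compound and 1 mM NADPH. Incubated 30 min at 37 °C, stopped with acetonitrile, centrifuged, and analysed by LC/MS. Result given as % compound remaining at 0.5 h.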
# [2] = Metabolic stability in mouse liver microsome assessed as compound remaining after 0.5 hrs; format: ADME; settings: liver microsomes, read-out: Stability; procedure, shortened: as §1
# Cannabinoid receptor 1 = Cannabinoid receptor 1 (Homo sapiens, UniProt P21554); experiment: Antagonist activity at human cannabinoid CB1 receptor expressed in CHO cells by luciferase reporter gene assay
# [3] = Aqueous solubility of the compound; format: physicochemical; settings: buffer
# Procedure, shortened: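 Shake-flask method. 10 mM DMSO stock added to 0.05 M phosphate buffered saline pH 7.4, 2% DMSO final. Vortexed at 1500 rpm for 24 h at 21 °C, then vacuum-filtered. Filtrate assayed by HPLC with UV at 230 nm against a calibration from a 50 µM DMSO solution. Duplicate determinations, averaged.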
# [4] = AUC (0 to 7.5 hrs) in Wistar rat at 5 mg/kg, po; format: ADME, organism-based; parameters: time < 7.5 hr, dose 5 mg/kg, route oral; settings: plasma
# Procedure, shortened: (§2)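 Male Wistar rats dosed 5 mpk po in 0.5% gelatin in 5% mannitol (aq), or 1 mpk iv in 20% N,N-dimethylacetamide in saline. AUC po taken over 0–7.5 h; clearance and half-life from iv dosing; oral bioavailability and Vss from po/iv pharmacokinetic parameters.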
# [5] = Oral bioavailability in Wistar rat at 5 mg/kg; format: ADME, organism-based; settings: in vivo; procedure, shortened: as §2
# [6] = Clearance in Wistar rat at 1 mg/kg, iv; format: ADME, organism-based; parameters: dose 1 mg/kg, route intravenous; settings: in vivo; procedure, shortened: as §2
# [7] = Volume of distribution at steady state in Wistar rat at 5 mg/kg, po and 1 mg/kg, iv; format: ADME, organism-based; settings: in vivo, read-out: Vdss; procedure, shortened: as §2
# [8] = Half life in Wistar rat at 1 mg/kg, iv; format: ADME, organism-based; parameters: dose 1 mg/kg, route intravenous; settings: in vivo; procedure, shortened: as §2
# Mus musculus [9] = experiment: Inhibition of WIN-55212-2-induced hypothermia in sc dosed mouse assessed as change in rectal temperature administered 15 mins before WIN-55212-2 challenge measured after 60 mins; settings: 1 h
# Mus musculus [10] = experiment: Inhibition of WIN-55212-2-induced hypothermia in mouse assessed as change in rectal temperature at 30 umol/kg sc administered 15 mins before WIN-55212-2 challenge measured after 60 mins; parameters: scale not given: the % may be the effect or the level left
# Mus musculus [11] = experiment: Inhibition of WIN-55212-2-induced hypothermia in mouse assessed as change in rectal temperature at 100 umol/kg sc administered 15 mins before WIN-55212-2 challenge measured after 60 mins; parameters: scale not given: the % may be the effect or the level left
# Mus musculus [12] = experiment: Inhibition of WIN-55212-2-induced hypothermia in mouse assessed as change in rectal temperature at 1 umol/kg sc administered 15 mins before WIN-55212-2 challenge measured after 60 mins; parameters: scale not given: the % may be the effect or the level left
# Mus musculus [13] = experiment: Inhibition of WIN-55212-2-induced hypothermia in mouse assessed as change in rectal temperature at 3 umol/kg sc administered 15 mins before WIN-55212-2 challenge measured after 60 mins; parameters: scale not given: the % may be the effect or the level left
# Mus musculus [14] = experiment: Inhibition of WIN-55212-2-induced hypothermia in mouse assessed as change in rectal temperature at 10 umol/kg sc administered 15 mins before WIN-55212-2 challenge measured after 60 mins; parameters: scale not given: the % may be the effect or the level left
# Mus musculus [15] = experiment: Inhibition of WIN-55212-2-induced hypothermia in mouse assessed as change in rectal temperature at 0.1 umol/kg sc administered 15 mins before WIN-55212-2 challenge measured after 60 mins; parameters: scale not given: the % may be the effect or the level left
# Mus musculus [16] = experiment: Inhibition of WIN-55212-2-induced hypothermia in mouse assessed as change in rectal temperature at 0.3 umol/kg sc administered 15 mins before WIN-55212-2 challenge measured after 60 mins; parameters: scale not given: the % may be the effect or the level left
# Mus musculus [17] = experiment: Inhibition of WIN-55212-2-induced hypothermia in mouse assessed as change in rectal temperature at 0.01 umol/kg sc administered 15 mins before WIN-55212-2 challenge measured after 60 mins; parameters: scale not given: the % may be the effect or the level left
# Chain of Cannabinoid receptor 1 (P21554 whole entry): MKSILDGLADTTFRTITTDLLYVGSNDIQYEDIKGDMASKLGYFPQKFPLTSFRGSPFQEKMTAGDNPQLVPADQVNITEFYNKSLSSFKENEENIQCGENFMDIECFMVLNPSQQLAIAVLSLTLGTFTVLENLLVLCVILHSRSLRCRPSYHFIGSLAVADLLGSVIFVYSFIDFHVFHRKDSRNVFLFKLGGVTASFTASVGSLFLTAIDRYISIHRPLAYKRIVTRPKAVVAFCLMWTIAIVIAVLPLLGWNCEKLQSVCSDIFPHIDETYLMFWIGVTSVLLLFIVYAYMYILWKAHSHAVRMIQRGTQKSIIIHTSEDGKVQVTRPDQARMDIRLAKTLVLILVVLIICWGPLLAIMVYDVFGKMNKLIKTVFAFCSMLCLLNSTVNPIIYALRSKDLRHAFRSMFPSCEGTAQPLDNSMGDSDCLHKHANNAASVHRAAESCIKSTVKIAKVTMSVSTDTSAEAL
Structure (SMILES),remaining at 0.5 h [1] [%],remaining at 0.5 h [2] [%],IC50 (Cannabinoid receptor 1) [nM],solubility [3] [µg/mL],other results
COc1ccccc1-c1cccc(Cn2cnc3ccc(C(=O)NCc4cccc(F)c4)cc32)c1,2,0,104,–,–
CC(C)(C)C(=O)Nc1ccc2ncn(Cc3cccc(-c4cccc5c4OCO5)c3)c2c1,35,2,64,–,–
COc1cc(F)ccc1-c1cccc(Cn2cnc3ccc(NC(=O)C(C)(C)C)cc32)c1,–,–,269,–,–
CC(C)(C)C(=O)Nc1ccc2ncn(Cc3cccc(-c4cccc5c4OCO5)n3)c2c1,28,17,21,–,–
COc1cc(F)ccc1-c1cccc(Cn2cnc3ccc(NC(=O)C(C)(C)C)cc32)n1,14,1,73,–,–
CC(C)(C)C(=O)Nc1ccc2ccn(Cc3cccc(-c4cccc5c4OCO5)c3)c2c1,72,65,51,< 1,–
COc1cc(F)ccc1-c1cccc(Cn2ccc3ccc(NC(=O)C(C)(C)C)cc32)c1,51,58,58,< 1,–
Cn1cc(Cc2cccc(-c3cccc4c3OCO4)c2)c2cc(NC(=O)C(C)(C)C)ccc21,52,29,37,< 1,–
COc1cc(F)ccc1-c1cccc(Cc2cn(C)c3ccc(NC(=O)C(C)(C)C)cc23)c1,70,72,45,< 1,–
CC(C)(CO)C(=O)Nc1ccc2ccn(Cc3cccc(-c4cccc5c4OCO5)n3)c2c1,62,52,7,3.2,–
COc1cc(F)ccc1-c1cccc(Cn2ccc3ccc(NC(=O)C(C)(C)CO)cc32)n1,45,54,45,11.7,–
CC(C)(O)CC(=O)Nc1ccc2ccn(Cc3cccc(-c4cccc5c4OCO5)n3)c2c1,51,53,3,< 1,–
COc1cc(F)ccc1-c1cccc(Cn2ccc3ccc(NC(=O)CC(C)(C)O)cc32)n1,35,44,23,17.9,–
Cn1cc(Cc2cccc(-c3cccc4c3OCO4)n2)c2cc(NC(=O)C(C)(C)CO)ccc21,56,16,7,< 1,–
COc1cc(F)ccc1-c1cccc(Cc2cn(C)c3ccc(NC(=O)C(C)(C)CO)cc23)n1,47,5,27,2,–
Cn1cc(Cc2cccc(-c3cccc4c3OCO4)n2)c2cc(NC(=O)CC(C)(C)O)ccc21,56,36,5,14.9,AUC(0-t) at 7.5 h [4]: 1290 ng·h/mL; bioavailability [5]: 37%; clearance [6]: 19 mL/min/kg; Vd [7]: 1.2 L/kg; half-life [8]: 1 h; ED50 (Mus musculus [9]): 30 µmol/kg; Activity (Mus musculus [10]): 46.8%; Activity (Mus musculus [11]): 92.5%
COc1cc(F)ccc1-c1cccc(Cc2cn(C)c3ccc(NC(=O)CC(C)(C)O)cc23)n1,41,14,19,10.6,–
Cc1c(C(=O)NN2CCCCC2)nn(-c2ccc(Cl)cc2Cl)c1-c1ccc(Cl)cc1 [RIMONABANT],–,–,–,–,ED50 (Mus musculus [9]): 0.8 µmol/kg; Activity (Mus musculus [12]): 60.2%; Activity (Mus musculus [13]): 116.7%; Activity (Mus musculus [14]): 113.4%; Activity (Mus musculus [10]): 100.4%; Activity (Mus musculus [15]): 13.8%; Activity (Mus musculus [16]): 14.7%; Activity (Mus musculus [17]): -0.2%
